PMC10774712 (RSC Advances, 2024)
“Also recorded” adds a separate entry of the source.

Columns and labels:
HOP-92 = test: NCI 60 SRB assay; format: cell-based; conditions: Homo sapiens, HOP-92, read-out: growth inhibition
NCI 60 cancer cell lines = test: NCI 60 cell panel anti-proliferative assay; format: cell-based, human; conditions: 10 μM single dose
DOX/MDA-MB-468 cells = test: MTT cytotoxicity in drug-resistant DOX/MDA-MB-468 cell line; format: cell-based; conditions: read-out: IC50 DOX/MDA-MB-468, drug-resistant DOX/MDA-MB-468 cells
P-glycoprotein = test: Quantitative real time PCR for P-glycoprotein; format: cell-based; conditions: MDA-MB-468/ADR cells, 72 h, in comparison to the control (1)
Outline: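 P-gp gene expression measured by real-time RT-PCR in 1 × 10⁵ MDA-MB-468 cells. Cells exposed to test compound at 0.125, 0.250, 0.500 and 1.000 μM for 72 h. Expression reported as fold change relative to untreated control, set at 1.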

EGFR tyrosine kinase = EGFR tyrosine kinase (Homo sapiens, UniProt P00533); test: In vitro EGFR tyrosine kinase activity; format: biochemical; conditions: read-out: EGFR ± SD IC50
MDA-MB-468 cells [1] = test: Annexin-V-FITC/PI apoptosis assay; format: cell-based
Outline: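 MDA-MB-468 cells seeded at 4 × 10⁶ per T75 flask and exposed to test compound for 24 and 48 h, with a DMSO control. Cells trypsinised; 0.5 × 10⁶ cells washed twice in PBS and stained with 5 μl annexin V-FITC plus 5 μl PI in 1× binding buffer, 15 min, room temperature, dark. Read by flow cytometry; early, late and total apoptotic fractions scored.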

male Wistar rats = test: Toxicological study / calculation of LD50; format: in vivo, rat
Outline: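 Adult male Wistar rats, 200 ± 20 g, acclimatised 7 days at 22 ± 3 °C under a natural light cycle and fasted 18 h before dosing. Single dose of test compound in 0.5 mL DMSO. Five dose levels given to groups of five rats.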

MDA-MB-468 cells [2] = test: Cell cycle analysis; format: cell-based; conditions: for cell cycle arrest (in words): MDA-MB-468
Outline: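 Cells plated at 4 × 10⁶ per T75 flask and treated with test compound for 24 and 48 h. Harvested by trypsinisation, washed in PBS and fixed in ice-cold absolute alcohol. DNA stained with a commercial cell-cycle DNA reagent kit per the maker's instructions. Phase distribution determined by flow cytometry.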

Compound	inhibition at 10 µM (HOP-92)	antiproliferative activity (in words) (NCI 60 cancer cell lines; most of the cancer cell lines)	IC50 (DOX/MDA-MB-468 cells)	MDA-MB-468 P-glycoprotein fold change (P-glycoprotein)	IC50 (EGFR tyrosine kinase)	apoptosis induction (in words) (MDA-MB-468 cells [1]; MDA-MB-468)	late cellular apoptosis (MDA-MB-468 cells [1]; MDA-MB-468, IC50 of compound, DMSO control 0.27%)	early/primary apoptosis (MDA-MB-468 cells [1]; MDA-MB-468, IC50 of compound, DMSO control 0.39%, lower right quadrant)	total apoptosis (MDA-MB-468 cells [1]; MDA-MB-468, IC50 of compound, DMSO control 2.09%)	late apoptosis (MDA-MB-468 cells [1]; MDA-MB-468, IC50 of compound, control 0.25%, upper right quadrant)	time to death (male Wistar rats; 1000 mg kg^−1)	toxic signs (male Wistar rats; 1000 mg kg^−1, after intraperitoneal injection)	effect on the animals (male Wistar rats; doses 55, 90 and 100 mg kg^−1)	cell cycle arrest (in words) (MDA-MB-468 cells [2])	cells in S phase (%DIP S) (MDA-MB-468 cells [2]; MDA-MB-468, compound at its IC50, control 22.98%)	cells in G1 phase (%DIP G1) (MDA-MB-468 cells [2]; MDA-MB-468, compound at its IC50, control 52.76%)	cell cycle arrest (in words) (MDA-MB-468 cells [2]; listed as 16a)	cell growth inhibition (NCI 60 cancer cell lines; some melanoma, ovarian, renal and breast cancer cell lines)
CSc1nc(-c2ccc(Cl)cc2)c2c(NC(=O)c3ccccc3)nnc-2[nH]1 [Compound 6, N-(4-(4-Chlorophenyl)-6-(methylthio)-7H-pyrazolo[3,4-d]pyrimidin-3-yl)benzamide]	> 100%	poor antiproliferative activity																
Ethyl 1-(3-benzamido-4-(4-chlorophenyl)-7H-pyrazolo[3,4-d]pyrimidin-6-yl)-5-(2,4-dichlorophenyl)-3-oxo-2,3-dihydro-1H-pyrazole-4-carboxylate [Compound 16]			844 nM	0.449 fold	34 ± 2 nM	increased the percentage of apoptotic cells in a time-dependent manner	54.61%	18.08%	46.59%	31.47%	≤ 7 days	abdominal muscle contractions and ataxia signs	does not produce any significant effect	cell cycle arrest at the S phase; also recorded: G1 and S phases arrest pattern	28.16%	57.41%	induce cell cycle arrest with concurrent increase in G1 and S population	
N-(4-(4-Chlorophenyl)-6-(4-cyano-5-(2,4-dichlorophenyl)-3-oxo-2,3-dihydro-1H-pyrazol-1-yl)-7H-pyrazolo[3,4-d]pyrimidin-3-yl)benzamide [Compound 15]			267 nM	0.301 fold	135 ± 6 nM													above 100%
